High-throughput results: PubChem, Broad Institute
Hits are enriched below; roughly 2.9% of the tested compounds scored in any of these assays.
Cneo AK release – Cryptococcus neoformans cell lysis inducers, primary screen, AK release luminescence, single concentration. lysis activity, % at 15 µM. hit rate 0.2% among 360,000. C. neoformans lysis, adenylate kinase release luminescence, 4 h; normalised: neutral wells 0, clomiphene wells 100;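 active = mean lysis activity across replicates of at least 80%, whatever share of replicates individually reach that level; inactive = mean lysis activity below 80%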
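Signal: Adenylate kinase release luminescence | Assay system: Log-phase Cryptococcus neoformans yeast cells | Input: Cells at 5 × 10^6 per mL | Buffer or medium: Fresh YPD growth medium | Compound: Single dose | Schedule: Static 4 h at 37 °C with compound, 1 h detection | Controls: Clomiphene | Read-out: Luminescence rise reflecting yeast cell lysis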
Ecoli rRNA inh – reduced GFP signal of wild-type E. coli, primary screen, bacterial rRNA inhibitor project, GFP/RFP fluorescence, OD600, single point. E. coli WT GFP vs humanized-ribosome RFP mutants, 24 h; hits give low values; DMSO median 0, no signal -100. hit rate 1.6% among 350,000. GFP signal change (wild-type ribosome), % (concentration not given with the values). AID 720706, 2013;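 active = significant combined selectivity score with lowered wild-type GFP, culture density cut under 30%, mutant RFP and density less affected; inactive = any of these conditions unmet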
FGF22 binding – binders of human FGF22 protein, primary screen, FGF22 synaptogenesis inhibitor project, biophysical, thermal shift, single point | Fibroblast growth factor 22 (Homo sapiens), Q9HCT0 | recombinant FGF22 thermal shift, SYPRO orange fluorescence; percent of sucrose octasulfate shift, DMSO zero | activity (Tm shift, normalised), % at 9.99 µM | hit rate 1.5% among 340,000 | AID 651658, 2012;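 active = mean Tm shift, scaled 0 neutral to 100 positive control, at about 1.3% or above, every replicate too, limit read from the data; inconclusive = no clear call, values can overlap the other calls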
Target sequence (Q9HCT0 whole entry, looked up): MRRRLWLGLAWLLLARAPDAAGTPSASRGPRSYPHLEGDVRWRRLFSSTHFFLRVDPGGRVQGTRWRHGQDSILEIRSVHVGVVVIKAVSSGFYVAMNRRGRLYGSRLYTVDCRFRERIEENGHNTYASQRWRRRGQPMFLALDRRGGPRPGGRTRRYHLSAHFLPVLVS
PglD DTNB – C. jejuni PglD acetyltransferase inhibitors, primary screen, biochemical, DTNB colorimetric, single point; UDP-N-acetylbacillosamine N-acetyltransferase PglD (Campylobacter jejuni); purified PglD enzyme, DTNB colorimetric CoA detection; inhibition, % at 12.5 µM; hit rate 0.098% among 360,000; in the data active = inhibition above about 16%, passing the limit was not always enough; inconclusive = no clear call, values can overlap the other calls
PGC1a acetyl inh – inhibitors of PGC1a acetylation signal, primary screen, cell-based, U2OS, AlphaScreen, inhibitor mode. AlphaScreen anti-acetyl-lysine; with virally co-expressed GCN5 acetyltransferase. inhibition, % at 15.6 µM. hit rate 0.17% among 350,000;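 active = every replicate shows inhibition of at least 40%; inconclusive = mean inhibition at least 40% but some replicate below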
Vif imaging – HIV Vif self-association inhibitors, primary screen, imaging, HEK293T, single point. HEK293T cells, Vif self-association by quenched fluorescence, 24 h. inhibition, % at 7.49 µM. hit rate 0.35% among 340,000; in the data active = inhibition above about 50%, passing the limit was not always enough; inconclusive = no clear call, values can overlap the other calls; inactive = below about 31%
Numbers stand for hits.

CC(=O)Nc1ccc(Nc2nc(Cl)nc(Nc3ccc(NC(C)=O)cc3)n2)cc1 was read as Ecoli rRNA inh inactive, FGF22 binding 44 and Vif imaging inactive.
`CCc1ccc(C2C3=C(CCCC3=O)OC3=C2C(=O)CCC3)cc1` gave Cneo AK release inactive, FGF22 binding 43, PglD DTNB inactive and Vif imaging inactive.
Screening CCS(=O)(=O)N1CC2(CN(C(=O)Nc3cccc(F)c3)[C@H](CO)c3c2c2ccc(OC)cc2n3C)C1 returned Ecoli rRNA inh inactive.
For N/C(=N\OC(=O)c1cc(-c2ccccc2)nc2ccccc12)c1ccccn1 the results were Ecoli rRNA inh inactive, FGF22 binding 43 and Vif imaging inactive.
COCC(=O)N(C)C[C@@H]1Oc2ncc(-c3ccc(C#N)cc3)cc2C(=O)N([C@H](C)CO)C[C@H]1C was read as Cneo AK release inactive, Ecoli rRNA inh inactive, FGF22 binding inactive, PglD DTNB inactive and PGC1a acetyl inh inactive.
Screening CCCNC(=O)Nc1ccc2c(c1)OC[C@@H](C)N(C(=O)C1CCCCC1)C[C@H](C)[C@@H](OC)CN(C)C2=O returned Cneo AK release inactive, Ecoli rRNA inh inactive, FGF22 binding inactive and PglD DTNB inactive.
For COc1ccc(NC(=O)N(C)C[C@H]2OCCCC[C@@H](C)Oc3ccc(NC(=O)c4ccccc4)cc3C(=O)N([C@@H](C)CO)C[C@H]2C)cc1 the results were Cneo AK release 102, Ecoli rRNA inh inactive, FGF22 binding inactive, PglD DTNB inactive and PGC1a acetyl inh inactive.
C[C@@H]1CN([C@H](C)CO)C(=O)c2cccc(NS(=O)(=O)c3ccc(F)cc3)c2O[C@@H]1CN(C)C(=O)Nc1cccc2ccccc12 was read as Cneo AK release inactive, Ecoli rRNA inh inactive, FGF22 binding inactive, PglD DTNB inactive and PGC1a acetyl inh inactive.
Screening C[C@@H]1CN([C@H](C)CO)C(=O)c2cc(NC(=O)NC3CCCCC3)ccc2O[C@@H](C)CCCCO[C@@H]1CN(C)S(=O)(=O)c1ccc(F)cc1 returned Cneo AK release inactive, Ecoli rRNA inh inactive, FGF22 binding inactive, PglD DTNB inactive and PGC1a acetyl inh inactive.
`COc1cccc(NC(C)(C)c2nnnn2-c2c(C)cccc2C)c1` gave Cneo AK release inactive, Ecoli rRNA inh -24.2, FGF22 binding inactive, PglD DTNB inactive and PGC1a acetyl inh inactive.
`O=C(N/N=C/c1c[nH]c2ccccc12)c1ccc(Br)cc1` gave Cneo AK release inactive, Ecoli rRNA inh inactive, FGF22 binding inactive, PglD DTNB inactive, PGC1a acetyl inh inactive and Vif imaging inactive.
CNC(=O)C[C@H]1CC[C@@H]2[C@H](COC[C@H](O)CN2Cc2ccc(C(F)(F)F)cc2)O1 was read as Cneo AK release inactive, Ecoli rRNA inh inactive, FGF22 binding inactive, PglD DTNB inactive and PGC1a acetyl inh inactive.
CC(C)(C)c1ccccc1NC(=O)Cn1cnc2cc([N+](=O)[O-])ccc2c1=O was read as Cneo AK release inactive, Ecoli rRNA inh inactive, FGF22 binding 43, PglD DTNB inactive and Vif imaging inactive.
For C[C@@H]1CN([C@@H](C)CO)C(=O)c2cc(NC(=O)c3ccncc3)ccc2O[C@@H](C)CCCCO[C@H]1CN(C)S(=O)(=O)c1cn(C)cn1 the results were Cneo AK release inactive, Ecoli rRNA inh inactive, FGF22 binding inactive, PglD DTNB inactive and PGC1a acetyl inh inactive.
Screening Cc1ccccc1S(=O)(=O)N1CCCCN2[C@H](CO)[C@H](c3ccc(-c4ccccc4)cc3)[C@H]2C1 returned Cneo AK release inactive, FGF22 binding inactive, PglD DTNB inactive and PGC1a acetyl inh inactive.
